In paper PMC3431585 (Channels, 2012):
Read-outs that look alike come from different tables or passages of the source. Values belong to the molecule of their own block, whether it stands above or below them.

What was measured:
[1] = target: T1, homomeric human CNGA3 channels (Homo sapiens, UniProt Q16281); assay type: biochemical; conditions: for IMAX cAMP (Hill fit): normalized to maximum cGMP current; for EC50: read-out: K1/2 cGMP (Hill fit); for gating effect (increase in cGMP apparent affinity) compared with MMP9: within 40 min of exposure, MMP2 10 nM, trypsin 10 nM, collagenase 100 nM
T1 sequence (Q16281 1-694): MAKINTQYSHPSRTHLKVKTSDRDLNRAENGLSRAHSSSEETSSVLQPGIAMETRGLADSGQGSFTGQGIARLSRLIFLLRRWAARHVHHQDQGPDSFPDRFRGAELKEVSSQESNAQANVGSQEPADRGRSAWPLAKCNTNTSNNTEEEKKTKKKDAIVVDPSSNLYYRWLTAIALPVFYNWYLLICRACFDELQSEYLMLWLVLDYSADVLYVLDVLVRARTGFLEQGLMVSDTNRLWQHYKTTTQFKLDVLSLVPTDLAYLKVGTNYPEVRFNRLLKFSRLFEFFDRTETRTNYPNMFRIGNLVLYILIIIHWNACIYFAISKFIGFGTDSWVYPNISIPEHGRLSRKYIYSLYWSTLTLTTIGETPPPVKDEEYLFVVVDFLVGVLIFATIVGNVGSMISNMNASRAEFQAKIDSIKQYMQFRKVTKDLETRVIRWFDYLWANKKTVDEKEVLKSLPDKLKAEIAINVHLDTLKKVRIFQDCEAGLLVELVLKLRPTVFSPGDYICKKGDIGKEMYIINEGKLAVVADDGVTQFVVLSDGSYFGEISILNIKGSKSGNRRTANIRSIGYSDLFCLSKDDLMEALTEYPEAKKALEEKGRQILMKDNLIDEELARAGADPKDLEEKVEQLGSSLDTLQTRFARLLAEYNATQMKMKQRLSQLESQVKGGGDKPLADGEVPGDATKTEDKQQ

[2] = target: heteromeric CNGA1 + CNGB1 channels (UniProt Q00194+Q14028); assay type: biochemical, bovine CNGA1, human CNGB1; conditions: for EC50: read-out: K1/2 cGMP (Hill fit)
heteromeric CNGA1 + CNGB1 channels, sequence (Q14028 whole entry, one chain of several): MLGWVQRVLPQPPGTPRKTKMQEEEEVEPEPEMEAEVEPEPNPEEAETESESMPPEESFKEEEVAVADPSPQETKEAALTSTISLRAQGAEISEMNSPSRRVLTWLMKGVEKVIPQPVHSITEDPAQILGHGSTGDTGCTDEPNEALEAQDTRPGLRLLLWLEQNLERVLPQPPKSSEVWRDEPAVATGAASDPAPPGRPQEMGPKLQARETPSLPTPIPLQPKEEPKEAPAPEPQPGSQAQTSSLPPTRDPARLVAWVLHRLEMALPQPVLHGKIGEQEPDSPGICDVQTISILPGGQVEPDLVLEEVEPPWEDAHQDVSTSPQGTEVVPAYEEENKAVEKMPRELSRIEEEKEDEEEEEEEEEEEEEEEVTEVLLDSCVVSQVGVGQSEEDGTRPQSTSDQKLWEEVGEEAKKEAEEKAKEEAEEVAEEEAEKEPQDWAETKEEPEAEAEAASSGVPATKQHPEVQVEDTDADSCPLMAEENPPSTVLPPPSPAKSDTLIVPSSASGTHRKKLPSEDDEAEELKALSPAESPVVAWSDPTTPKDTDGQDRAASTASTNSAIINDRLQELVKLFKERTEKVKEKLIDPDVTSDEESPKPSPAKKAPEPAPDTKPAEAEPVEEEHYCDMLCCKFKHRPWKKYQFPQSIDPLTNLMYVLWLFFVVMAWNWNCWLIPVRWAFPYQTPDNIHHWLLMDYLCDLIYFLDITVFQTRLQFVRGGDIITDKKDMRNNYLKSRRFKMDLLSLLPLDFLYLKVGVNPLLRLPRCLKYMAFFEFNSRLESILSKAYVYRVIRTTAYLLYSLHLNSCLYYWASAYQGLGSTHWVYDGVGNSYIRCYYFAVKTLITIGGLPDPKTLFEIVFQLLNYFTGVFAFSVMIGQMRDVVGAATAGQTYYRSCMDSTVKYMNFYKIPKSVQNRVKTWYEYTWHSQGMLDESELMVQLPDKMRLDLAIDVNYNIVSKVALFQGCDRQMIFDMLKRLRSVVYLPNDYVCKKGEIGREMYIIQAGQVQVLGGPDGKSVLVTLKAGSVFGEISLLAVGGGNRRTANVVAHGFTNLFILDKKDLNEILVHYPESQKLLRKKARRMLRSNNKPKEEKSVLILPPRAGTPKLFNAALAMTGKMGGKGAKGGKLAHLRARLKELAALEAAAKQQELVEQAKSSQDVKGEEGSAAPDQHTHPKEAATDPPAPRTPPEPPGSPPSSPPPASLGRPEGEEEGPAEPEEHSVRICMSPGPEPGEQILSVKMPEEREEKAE

[3] = target: native rod photoreceptor CNG channels; test: Inside-out patches excised from Xenopus rod outer segments; assay type: biochemical, Xenopus laevis
Outline: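 Retinas dissected from Xenopus laevis into frog Ringer's (pH 7.6), and rod outer segments freed by gentle agitation. Inside-out patches (pipettes 3–6 MΩ) at 20–23°C, with 130 mM NaCl, 0.2 mM EDTA, 3 mM HEPES (pH 7.2) solutions.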

[4] = target: T2, heteromeric CNGA3 + CNGB3 channels (Homo sapiens, UniProt Q16281+Q9NQW8); assay type: biochemical
T2 sequence (Q16281 1-694): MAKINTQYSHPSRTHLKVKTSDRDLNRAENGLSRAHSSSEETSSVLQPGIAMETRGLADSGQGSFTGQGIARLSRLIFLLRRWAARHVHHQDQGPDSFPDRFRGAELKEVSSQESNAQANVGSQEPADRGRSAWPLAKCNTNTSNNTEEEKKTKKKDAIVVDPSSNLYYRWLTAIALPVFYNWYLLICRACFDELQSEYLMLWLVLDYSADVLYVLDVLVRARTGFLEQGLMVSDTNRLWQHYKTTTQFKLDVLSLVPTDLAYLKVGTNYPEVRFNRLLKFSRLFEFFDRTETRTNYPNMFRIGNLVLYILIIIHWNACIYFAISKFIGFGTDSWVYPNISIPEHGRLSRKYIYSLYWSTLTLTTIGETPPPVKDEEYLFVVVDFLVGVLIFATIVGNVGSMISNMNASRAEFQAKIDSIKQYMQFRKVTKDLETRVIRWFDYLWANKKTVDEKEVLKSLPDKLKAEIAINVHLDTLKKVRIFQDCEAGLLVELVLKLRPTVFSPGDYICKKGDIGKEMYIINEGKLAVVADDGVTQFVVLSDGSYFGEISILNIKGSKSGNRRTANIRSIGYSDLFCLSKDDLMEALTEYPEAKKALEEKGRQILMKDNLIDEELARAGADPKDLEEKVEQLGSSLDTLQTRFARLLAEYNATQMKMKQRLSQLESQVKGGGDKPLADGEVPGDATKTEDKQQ
T2 sequence (Q9NQW8 1-809): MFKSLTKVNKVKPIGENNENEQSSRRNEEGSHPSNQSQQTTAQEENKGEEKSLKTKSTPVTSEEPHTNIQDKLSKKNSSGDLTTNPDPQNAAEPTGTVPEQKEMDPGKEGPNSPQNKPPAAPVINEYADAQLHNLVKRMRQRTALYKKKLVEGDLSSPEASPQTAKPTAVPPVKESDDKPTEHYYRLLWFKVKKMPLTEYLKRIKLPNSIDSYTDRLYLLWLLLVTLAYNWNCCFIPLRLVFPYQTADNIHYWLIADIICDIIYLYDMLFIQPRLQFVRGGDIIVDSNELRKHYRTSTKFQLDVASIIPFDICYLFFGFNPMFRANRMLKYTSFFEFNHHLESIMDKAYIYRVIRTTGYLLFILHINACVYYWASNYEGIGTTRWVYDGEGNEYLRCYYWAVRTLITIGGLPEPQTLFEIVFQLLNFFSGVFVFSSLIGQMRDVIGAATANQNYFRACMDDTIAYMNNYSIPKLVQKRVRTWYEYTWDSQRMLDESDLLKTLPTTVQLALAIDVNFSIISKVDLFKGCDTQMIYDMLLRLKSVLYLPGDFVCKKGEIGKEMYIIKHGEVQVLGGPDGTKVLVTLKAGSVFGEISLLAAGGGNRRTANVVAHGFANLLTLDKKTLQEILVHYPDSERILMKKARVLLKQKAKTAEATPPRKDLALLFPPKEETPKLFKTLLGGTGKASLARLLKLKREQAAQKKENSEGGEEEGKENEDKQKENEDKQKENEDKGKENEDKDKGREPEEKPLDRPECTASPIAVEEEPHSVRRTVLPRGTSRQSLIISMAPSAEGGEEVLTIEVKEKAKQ

[5] = target: T3, homomeric CNGA1 channels (Bos taurus, UniProt Q00194); test: Inside-out patch-clamp of oocyte patches expressing rod homomeric CNGA1 channels; assay type: biochemical, bovine
T3 sequence (Q00194 1-690): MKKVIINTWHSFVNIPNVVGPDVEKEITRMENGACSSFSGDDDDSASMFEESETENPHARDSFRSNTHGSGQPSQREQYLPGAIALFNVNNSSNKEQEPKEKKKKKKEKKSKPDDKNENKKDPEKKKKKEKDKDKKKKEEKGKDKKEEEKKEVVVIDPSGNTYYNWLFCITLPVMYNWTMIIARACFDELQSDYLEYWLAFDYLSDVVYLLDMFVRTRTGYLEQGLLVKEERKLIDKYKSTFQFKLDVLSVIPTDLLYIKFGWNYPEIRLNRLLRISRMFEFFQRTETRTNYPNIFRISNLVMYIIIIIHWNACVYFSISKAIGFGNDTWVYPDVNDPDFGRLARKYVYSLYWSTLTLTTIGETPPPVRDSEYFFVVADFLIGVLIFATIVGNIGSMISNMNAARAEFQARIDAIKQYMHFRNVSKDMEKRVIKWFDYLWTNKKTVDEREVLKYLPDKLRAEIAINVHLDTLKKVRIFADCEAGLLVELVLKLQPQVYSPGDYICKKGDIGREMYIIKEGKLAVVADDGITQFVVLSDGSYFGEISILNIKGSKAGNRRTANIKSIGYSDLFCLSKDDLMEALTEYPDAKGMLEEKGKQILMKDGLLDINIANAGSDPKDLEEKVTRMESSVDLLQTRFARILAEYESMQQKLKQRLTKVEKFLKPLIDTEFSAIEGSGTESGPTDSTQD

[6] = representative control patch, t0 (Fig 1F)
[7] = representative control patch, t80 (Fig 1F)
[8] = representative control patch, t0 (Fig 9C)
[9] = representative control patch, t40 (Fig 9C)
[10] = representative control patch, t40 (Fig 4B)
[11] = representative control patch, t60 (Fig 1B)

efficacy of cAMP, IcAMP/IMAX ([1]; control patches, 60 min, n = 6): 0.15 ± 0.05 | nH cAMP (Hill fit) [1, 6]: 1.1 | IMAX cAMP (Hill fit) [1, 6]: 0.29 | nH cAMP (Hill fit) [1, 7]: 1.0 | IMAX cAMP (Hill fit) [1, 7]: 0.14
Molecule: Nc1ncnc2c1ncn2[C@@H]1O[C@@H]2COP(=O)(O)O[C@H]2[C@H]1O [cAMP, cyclic adenosine monophosphate]

equilibrium constant for the allosteric transition (L) ([2]; A1+B1 control, cGMP, 40 min post excision (Fig 10B)): 20 | EC50 [2, 8]: 59.4 µM | EC50 [2, 9]: 55.6 µM | nH cGMP (Hill fit) [2, 8]: 2.3 | IMAX cGMP (Hill fit) ([2]; representative control patch, t0 (Fig 9C), normalized to maximum t0 cGMP current): 1.0 | nH cGMP (Hill fit) [2, 9]: 2.4 | EC50 ([3]; read-out: K1/2 cGMP (Hill fit), representative control patch, t0 (Fig 11A)): 19.3 µM | EC50 ([3]; read-out: K1/2 cGMP (Hill fit), representative control patch, t25 (Fig 11A)): 28.1 µM | EC50 ([3]; read-out: initial K1/2 cGMP, native CNG channels, initial value): 23.5 ± 2.1 µM | nH cGMP (Hill fit) ([3]; representative control patch, t0 (Fig 11A)): 2.6 | nH cGMP (Hill fit) ([3]; representative control patch, t25 (Fig 11A)): 2.6 | 2 μM cGMP current, I2μM/IMAX ([4]; control, 80 min, n = 4-6): 0.03 ± 0.006 | EC50 ([4]; read-out: K1/2,GMP, time-matched control, 80 min, n = 4-6): 16.4 µM | EC50 ([4]; read-out: K1/2 cGMP (Hill fit), representative control patch, t0 (Fig 8A)): 15.7 µM | EC50 ([4]; read-out: K1/2 cGMP (Hill fit), representative control patch, t80 (Fig 8A)): 16.5 µM | nH cGMP (Hill fit) ([4]; representative control patch, t0 (Fig 8A)): 2.1 | IMAX cGMP (Hill fit) ([4]; representative control patch, t0 (Fig 8A), normalized to maximum t0 cGMP current): 1.0 | nH cGMP (Hill fit) ([4]; representative control patch, t80 (Fig 8A)): 1.9 | equilibrium constant for the allosteric transition (L) ([5]; A1 control, cGMP, 40 min post excision (Fig 10B)): 40 | nH cGMP (Hill fit) ([5]; representative control patch, t0 (Fig 9A)): 2.2 | IMAX cGMP (Hill fit) ([5]; representative control patch, t0 (Fig 9A), normalized to maximum t0 cGMP current): 1.0 | nH cGMP (Hill fit) ([5]; representative control patch, t40 (Fig 9A)): 2.2 | equilibrium constant for the allosteric transition (L) ([1]; A3 control, cGMP, 80 min post excision, allosteric model fit (Fig 10A)): 180 | Hill slope nH, cGMP ([1]; control patches, 60 min, n = 6): 2.2 ± 0.2 | EC50 [1, 10]: 8 µM | EC50 [1, 11]: 10.3 µM | nH cGMP (Hill fit) ([1]; representative control patch, t0 (Fig 1B)): 2.9 | IMAX cGMP (Hill fit) ([1]; representative control patch, t0 (Fig 1B), normalized to maximum t0 cGMP current): 1.0 | nH cGMP (Hill fit) [1, 10]: 2.3 | nH cGMP (Hill fit) [1, 11]: 2.1
Molecule: Nc1nc2c(ncn2[C@@H]2O[C@@H]3COP(=O)(O)O[C@H]3[C@H]2O)c(=O)[nH]1 [cGMP, cyclic guanosine monophosphate]

effect on the increased persistent current after MMP9 ([4]; data not shown): inhibited
Molecule: CCCCNc1ccc(C(=O)OCCN(C)C)cc1 [tetracaine]

gating effect (increase in cGMP apparent affinity) compared with MMP9 [1]: failed to produce similar gating effects
Molecule: collagenase

B1: MMP2: active human recombinant MMP2 (Calbiochem, PF023), closely related gelatinase/metalloproteinase (protein, UniProt P08253 110-660, looked up)
72 kDa type IV collagenase: YNFFPRKPKWDKNQITYRIIGYTPDLDPETVDDAFARAFQVWSDVTPLRFSRIHDGEADIMINFGRWEHGDGYPFDGKDGLLAHAFAPGTGVGGDSHFDDDELWTLGEGQVVRVKYGNADGEYCKFPFLFNGKEYNSCTDTGRSDGFLWCSTTYNFEKDGKYGFCPHEALFTMGGNAEGQPCKFPFRFQGTSYDSCTTEGRTDGYRWCGTTEDYDRDKKYGFCPETAMSTVGGNSEGAPCVFPFTFLGNKYESCTSAGRSDGKMWCATTANYDDDRKWGFCPDQGYSLFLVAAHEFGHAMGLEHSQDPGALMAPIYTYTKNFRLSQDDIKGIQELYGASPDIDLGTGPTPTLGPVTPEICKQDIVFDGIAQIRGEIFFFKDRFIWRTVTPRDKPMGPLLVATFWPELPEKIDAVYEAPQEEKAVFFAGNEYWIYSASTLERGYPKPLTSLGLPPDVQRVDAAFNWSKNKKTYIFAGDKFWRYNEVKKKMDPGFPKLIADAWNAIPDNLDAVVDLQGGGHSYFFKGAYYLKLENQSLKSVKFGSIKSDWLGC
gating effect (increase in cGMP apparent affinity) compared with MMP9 [1]: indistinguishable from the effect produced by MMP9

gating effect (increase in cGMP apparent affinity) compared with MMP9 [1]: failed to produce similar gating effects
B2: trypsin: extracellular serine protease, Trypsin-EDTA (Gibco, 25200) (protein, UniProt P00761 9-231, looked up)
Trypsin: IVGGYTCAANSIPYQVSLNSGSHFCGGSLINSQWVVSAAHCYKSRIQVRLGEHNIDVLEGNEQFINAAKIITHPNFNGNTLDNDIMLIKLSSPATLNSRVATVSLPRSCAAAGTECLISGWGNTKSSGSSYPSLLQCLKAPVLSDSSCKSSYPGQITGNMICVGFLEGGKDSCQGDSGGPVVCNGQLQGIVSWGYGCAQKNKPGVYTKVCNYVNWIQQTIAAN
modifications: EDTA
